Source: ChEMBL document CHEMBL1123883, “Structure-activity relationships in the 2-arylcarbapenem series: synthesis of 1-methyl-2-arylcarbapenems” (1987)
Converted amounts (≈) assume the structure as drawn.

Tests used:
Escherichia coli = experiment: Antibiotic activity was determined against Escherichia coli(5); type: functional
How it was run: (§1)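 Inhibitory concentrations against the strains of each species were expressed as a ratio to the inhibitory concentration of thienamycin, the reference carbapenem, in the same strains.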

Klebsiella sp. = experiment: Antibiotic activity was determined against Klebsiella species (5); type: functional; how it was run: as §1
Proteus = experiment: Antibiotic activity was determined against Proteus species (5); type: functional, Proteus sp.; how it was run: as §1
Enterobacter = experiment: Antibiotic activity was determined against Enterobacter species (6); type: functional; how it was run: as §1
[1] = biological target: T1, Dipeptidase 1 (Homo sapiens) (UniProt P16444); experiment: Susceptibility to mammalian dehydropeptidase DHP-1 relative to thienamycin
T1 sequence (whole entry): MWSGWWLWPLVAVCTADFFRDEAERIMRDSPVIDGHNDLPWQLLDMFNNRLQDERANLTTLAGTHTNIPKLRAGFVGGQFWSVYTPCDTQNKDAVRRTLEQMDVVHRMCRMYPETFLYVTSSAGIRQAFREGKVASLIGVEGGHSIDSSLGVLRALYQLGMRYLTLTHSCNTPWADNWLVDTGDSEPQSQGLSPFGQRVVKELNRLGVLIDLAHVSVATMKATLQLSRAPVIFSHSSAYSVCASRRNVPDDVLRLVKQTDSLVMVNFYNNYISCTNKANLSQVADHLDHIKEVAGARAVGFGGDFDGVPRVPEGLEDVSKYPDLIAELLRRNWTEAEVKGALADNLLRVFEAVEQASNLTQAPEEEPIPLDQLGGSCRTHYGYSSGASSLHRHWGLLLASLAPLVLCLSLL

Enterococcus = experiment: Antibiotic activity was determined against Enterococcus (3); type: functional; how it was run: as §1
Staphylococcus aureus = experiment: Antibiotic activity was determined against Staphylococcus aureus (5); type: functional; how it was run: as §1
Serratia = experiment: Antibiotic activity was determined against Serratia species (2); type: functional; how it was run: as §1
Pseudomonas aeruginosa = experiment: Antibiotic activity was determined against Pseudomonas aeruginosa (5); type: functional; how it was run: as §1

| Structure (SMILES) | MIC (Escherichia coli) [µg/mL] | MIC (Klebsiella sp.) [µg/mL] | MIC (Proteus) [µg/mL] | MIC (Enterobacter) [µg/mL] | Relative susceptibility [1] | MIC (Enterococcus) [µg/mL] | MIC (Staphylococcus aureus) [µg/mL] | MIC (Serratia) [µg/mL] | MIC (Pseudomonas aeruginosa) [µg/mL] |
| --- | --- | --- | --- | --- | --- | --- | --- | --- | --- |
| C[C@@H](O)[C@H]1C(=O)N2C(C(=O)[O-])=C(c3ccc(O)cc3)C[C@H]12.[K+] | 2.8 | 0.7 | 8 | 1.7 | 0.2 | 7.5 | 0.4 | 2.3 | 0.06 |
| C[C@H](O)[C@H]1C(=O)N2C(C(=O)O)=C(c3ccc(CN)cc3)C[C@H]12 |  |  |  |  | 0.02 |  |  |  |  |
| O=C(O)C1=C(c2cccnc2)CC2CC(=O)N12 (stereo not given) | 0.01 (≈ 0.0434 µM) | 0.02 (≈ 0.0869 µM) | 0.03 (≈ 0.13 µM) | 0.02 (≈ 0.0869 µM) | 0.3 | 0.15 (≈ 0.652 µM) | 0.002 (≈ 0.00869 µM) | 0.01 (≈ 0.0434 µM) | 0.1 (≈ 0.434 µM) |
| C[C@@H](O)[C@H]1C(=O)N2C(C(=O)O)=C(SCCN)C[C@H]12 [THIENAMYCIN] | 0.3 (≈ 1.1 µM) | 1.3 (≈ 4.77 µM) | 7.5 (≈ 27.5 µM) | 1.4 (≈ 5.14 µM) | 1 | 5 (≈ 18.4 µM) | 0.04 (≈ 0.147 µM) | 2.5 (≈ 9.18 µM) | 5.8 (≈ 21.3 µM) |
| C[C@@H](O)[C@H]1C(=O)N2C(C(=O)O)=C(c3ccc(CN)nc3)[C@H](C)[C@H]12 | 1.5 (≈ 4.73 µM) | 2.8 (≈ 8.82 µM) | 2.5 (≈ 7.88 µM) | 3.5 (≈ 11 µM) | 0.16 | 2.8 (≈ 8.82 µM) | 0.5 (≈ 1.58 µM) | 3.2 (≈ 10.1 µM) | 0.08 (≈ 0.252 µM) |
| C[C@@H](O)[C@H]1C(=O)N2C(C(=O)[O-])=C(c3ccc(CO)cc3)[C@H](C)[C@H]12.[K+] | 0.9 | 0.7 | 5.3 | 1.1 | 0.22 | 1.4 | 0.2 | 1.2 | 0.02 |
| C[C@@H](O)[C@H]1C(=O)N2C(C(=O)O)=C(c3ccc(CN)nc3)C[C@H]12 | 3 (≈ 9.89 µM) | 3 (≈ 9.89 µM) | 3.2 (≈ 10.5 µM) | 5.7 (≈ 18.8 µM) | 0.1 | 8 (≈ 26.4 µM) | 1.9 (≈ 6.26 µM) | 5.3 (≈ 17.5 µM) | 0.2 (≈ 0.659 µM) |
| C[C@@H]1C(c2cccnc2)=C(C(=O)[O-])N2C(=O)[C@H]([C@@H](C)O)[C@@H]12.[K+] | 3.5 | 2.5 | 2.5 | 5 | 0.1 | 0.15 | 0.15 | 22 | 0.03 |
| C[C@@H](O)[C@H]1C(=O)N2C(C(=O)[O-])=C(c3ccccc3)C[C@H]12.[K+] | 2.5 | 1.4 | 10 | 4.6 | 0.2 | 5.7 | 0.5 | 10 | 0.03 |
| C[C@@H](O)[C@H]1C(=O)N2C(C(=O)[O-])=C(c3ccc(CO)cc3)C[C@H]12.[K+] | 2 | 2.3 | 15 | 4 | 0.28 | 5 | 1 | 7 | 0.02 |

The remaining lines, values ahead:

| MIC (Escherichia coli) [µg/mL] | MIC (Klebsiella sp.) [µg/mL] | MIC (Proteus) [µg/mL] | MIC (Enterobacter) [µg/mL] | Relative susceptibility [1] | MIC (Enterococcus) [µg/mL] | MIC (Staphylococcus aureus) [µg/mL] | MIC (Serratia) [µg/mL] | MIC (Pseudomonas aeruginosa) [µg/mL] | Structure (SMILES) |
| --- | --- | --- | --- | --- | --- | --- | --- | --- | --- |
| 1.6 (≈ 5.06 µM) | 1.7 (≈ 5.37 µM) | 2 (≈ 6.32 µM) | 2.5 (≈ 7.9 µM) | 0.07 | 3 (≈ 9.48 µM) | 0.4 (≈ 1.26 µM) | 6.5 (≈ 20.5 µM) | 0.13 (≈ 0.411 µM) | C[C@@H](O)[C@H]1C(=O)N2C(C(=O)O)=C(c3ccc(CN)cc3)[C@H](C)[C@H]12 |
| 12 | 7 | 7 | 13 | 0.7 | 2.5 | 1 | 13 | 0.05 | C[C@@H](O)[C@H]1C(=O)N2C(C(=O)[O-])=C(c3cccnc3)[C@H](C)[C@H]12.[K+] |
| 0.1 (≈ 0.436 µM) | 0.04 (≈ 0.174 µM) | 0.03 (≈ 0.131 µM) | 0.2 (≈ 0.872 µM) | 0.35 | 1 (≈ 4.36 µM) | 0.02 (≈ 0.0872 µM) | 0.01 (≈ 0.0436 µM) | 0.03 (≈ 0.131 µM) | O=C(O)C1=C(c2ccccc2)CC2CC(=O)N12 (stereo not given) |
| 9 | 7 | 17 | 20 | 0.4 | 6 | 1.5 | 28 | 0.05 | C[C@@H](O)[C@H]1C(=O)N2C(C(=O)[O-])=C(c3cccnc3)C[C@H]12.[K+] |
| 0.5 | 0.3 | 3.5 | 0.3 | 0.25 | 2 | 0.2 | 1 | 0.02 | C[C@@H](O)[C@H]1C(=O)N2C(C(=O)[O-])=C(c3ccccc3)[C@H](C)[C@H]12.[K+] |
| 3.5 (≈ 11.6 µM) | 3.2 (≈ 10.6 µM) | 6.5 (≈ 21.5 µM) | 11 (≈ 36.4 µM) |  | 9.2 (≈ 30.4 µM) | 1.5 (≈ 4.96 µM) | 5.3 (≈ 17.5 µM) | 0.3 (≈ 0.992 µM) | CC(O)[C@H]1C(=O)N2C(C(=O)O)=C(c3ccc(CN)cc3)C[C@H]12 (stereo not given in full) |
